Experimental data gathered from unrelated publications.
Protocols differ between the studies behind these lines.
Target: Ephrin type-B receptor 1 (EPHB1, Homo sapiens, UniProt P54762)
One construct used (P54762 18-984): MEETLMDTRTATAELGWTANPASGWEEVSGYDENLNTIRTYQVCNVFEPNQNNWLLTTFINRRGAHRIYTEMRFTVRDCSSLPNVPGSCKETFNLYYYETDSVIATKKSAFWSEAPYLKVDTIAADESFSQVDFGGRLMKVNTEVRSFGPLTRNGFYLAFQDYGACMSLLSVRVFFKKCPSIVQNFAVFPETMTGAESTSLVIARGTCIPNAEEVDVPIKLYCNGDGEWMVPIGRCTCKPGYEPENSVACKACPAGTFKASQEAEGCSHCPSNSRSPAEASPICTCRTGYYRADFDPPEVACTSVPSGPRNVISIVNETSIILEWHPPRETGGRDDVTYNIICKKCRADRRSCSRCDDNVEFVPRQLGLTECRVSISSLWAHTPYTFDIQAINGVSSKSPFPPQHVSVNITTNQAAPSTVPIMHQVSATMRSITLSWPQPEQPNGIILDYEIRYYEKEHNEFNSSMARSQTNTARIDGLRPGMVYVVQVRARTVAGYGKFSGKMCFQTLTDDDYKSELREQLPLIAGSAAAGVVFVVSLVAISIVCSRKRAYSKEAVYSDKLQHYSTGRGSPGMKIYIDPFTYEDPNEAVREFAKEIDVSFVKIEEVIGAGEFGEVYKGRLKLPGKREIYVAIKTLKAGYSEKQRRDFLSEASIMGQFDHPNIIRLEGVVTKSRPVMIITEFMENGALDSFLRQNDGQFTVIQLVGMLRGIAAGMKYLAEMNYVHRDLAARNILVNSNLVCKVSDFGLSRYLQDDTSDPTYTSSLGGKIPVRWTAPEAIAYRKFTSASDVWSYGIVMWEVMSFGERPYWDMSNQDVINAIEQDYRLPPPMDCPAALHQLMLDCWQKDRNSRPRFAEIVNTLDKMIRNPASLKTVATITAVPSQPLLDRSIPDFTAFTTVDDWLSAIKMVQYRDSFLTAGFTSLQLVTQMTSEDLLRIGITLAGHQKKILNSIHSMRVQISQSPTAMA

| SMILES | read-out | technique | concentration | remaining binding |
| --- | --- | --- | --- | --- |
| Cc1cc(NC(=O)c2cccc(S(F)(F)(F)(F)F)c2)cc(-n2ccn3nc(-c4cccnc4)cc23)c1 | cell-free assay | competition with immobilised ligand | 1 µM | 100% |
| CN(c1nccc(-c2cnn3ncccc23)n1)C1CC1 | binding |  | 1 µM | 100% |
| CNCc1ccccc1-c1csc([C@H](C)Nc2nc(C)nc3cc(OC)c(OC)cc23)c1 | cell-free assay | competition with immobilised ligand | 1 µM | 100% |
| C[C@@H](c1ccc(-n2cnc3c(N)ncnc32)cc1)N1CCc2nn(C)c(Cc3ccccc3)c2C1=O | binding | competition with immobilised ligand | 0.1 µM | 70% |
| COc1cnc(Nc2cccc(S(N)(=O)=O)c2)nc1N1CCN(c2ccccc2)C(=O)C1 | binding | competition with immobilised ligand | 1 µM | 100% |
| C=CC(=O)N1CCC(C(=O)NCC(=O)N2CCN(c3nc(-c4cnc(N)nc4C(F)F)nc(N4CCOCC4)n3)CC2)CC1 | binding | competition with immobilised ligand | 1 µM | 100% |
| CO[C@@H](C)c1c(Nc2ccc([C@H](N(C)C(=O)C3CCS(=O)(=O)CC3)C(F)(F)F)cc2)cnc2cc(Cl)nn12 | cell-free assay | competition with immobilised ligand | 1 µM | 86% |
| Cc1cnc(Nc2ccc(C(=O)N3CCC(N4CCCC4)CC3)cc2)nc1-c1cc2ccccc2s1 | binding | competition with immobilised ligand | 1 µM | 4.4% |
| FC(F)(F)Oc1cccc(-c2cnc3ccc(-c4ccncc4)nn23)c1 | cell-free assay | competition with immobilised ligand | 5 µM | 82% |
| O=C(c1ccc(Nc2ncc(Cl)c(-c3ccc(Cl)s3)n2)cc1)N1CCC(N2CCCC2)CC1 | binding | competition with immobilised ligand | 1 µM | 30% |
| C[C@@H]1CCN(c2nccc(-c3cnn4ncccc34)n2)C1 | binding |  | 1 µM | 97% |
| CCS(=O)(=O)c1cc2cc(C[C@](O)(CC(C)(C)c3ccc(F)cc3C(N)=O)C(F)(F)F)[nH]c2cn1 | cell-free assay | competition with immobilised ligand | 1 µM | 86% |
| N[C@@H]1CCN(c2nccc(-c3cnn4ncccc34)n2)C1 | binding |  | 1 µM | 96% |
| O=C(O)c1cc(-c2ccc(C3CCNCC3)cc2)c2ccc(-c3ccc(C(F)(F)F)cc3)cc2c1 | cell-free assay | competition with immobilised ligand | 1 µM | 100% |
| CN(C)c1nccc(-c2cnn3ncccc23)n1 | binding |  | 1 µM | 100% |
| c1cncc(-c2cccc(Nc3nccc(NC4CCCCC4)n3)c2)c1 | binding | competition with immobilised ligand | 10 µM | 81% |
| O=C(c1ccc(Nc2nccc(-c3cc4ccccc4s3)n2)cc1)N1CCC(N2CCCC2)CC1 | binding | competition with immobilised ligand | 1 µM | 47% |
| CN(C)c1ncc(F)c(-c2cnn3ncccc23)n1 | binding |  | 1 µM | 100% |
| O=C(Nc1c[nH]nc1C(=O)NC1CCNCC1)c1cc(F)cc(F)c1 | binding | competition with immobilised ligand | 1 µM | 100% |
| c1ccc(N2CCN(Cc3nc4ccccc4[nH]3)CC2)nc1 | cell-free assay | competition with immobilised ligand | 1 µM | 100% |
